Legend:
Hepatitis C virus [1] = experiment: Inhibition of HCV1b NS5B delta21 polymerase after 1 hr; assay type: single protein, Hepatitis C virus subtype 1b
Procedure, shortened: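 Enzyme inhibition IC50 measured on genotype 1b HCV NS5B polymerase truncated by 21 C-terminal residues (ΔC21).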

Hepatitis C virus [2] = experiment: Antiviral activity against HCV1b infected in human Huh-7 cells assessed as inhibition of viral RNA replication after 96 hrs by ELISA assay in presence of 10% fetal calf serum; assay type: functional, organism-based, Hepacivirus hominis; conditions: genotype 1b, Huh-7, 96 h
Hepatitis C virus [3] = experiment: Antiviral activity against HCV1b infected in human Huh-7 cells assessed as inhibition of viral RNA replication after 96 hrs by ELISA assay in presence of 50% normal human serum; assay type: functional, organism-based, Hepacivirus hominis; conditions: genotype 1b, Huh-7, 96 h
[4] = Fraction unbound in human plasma; assay type: ADME, cell-free
Hepatitis C virus [5] = experiment: Ratio of EC50 for HCV1b to EC50 for HCV1b in presence of 50% normal human serum; assay type: functional, Hepacivirus hominis, genotype 1b
[6] = Ratio of drug level in liver to plasma in Sprague-Dawley rat liver at 3 mg/kg, po after 6 hrs; assay type: ADME, organism-based; parameters: dose 3 mg/kg, route oral
Procedure, shortened: (§1)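 Sprague-Dawley rats (n = 3) received the compound as its TFA salt in DMSO/PEG400/water 20%/60%/20%, as a single iv dose of 3 mg/kg or a single oral dose of 3 mg/kg. Liver tissue and plasma concentrations were measured 6 h after the oral dose.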

[7] = Intrinsic clearance in dog liver microsomes assessed per mg of protein; assay type: ADME, Canis lupus familiaris, Microsome
[8] = AUC in Sprague-Dawley rat at 3 mg/kg, po; assay type: ADME, organism-based; parameters: dose 3 mg/kg, route oral; conditions: plasma
Procedure, shortened: (§2)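 Single-dose rat PK with the compound given as its TFA salt to Sprague-Dawley rats (n = 3) in DMSO/PEG400/water 20%/60%/20%. Dosing was 3 mg/kg iv and 3 mg/kg po.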

[9] = Cmax in Sprague-Dawley rat at 3 mg/kg, po; assay type: ADME, organism-based; parameters: dose 3 mg/kg, route oral; conditions: in vivo; procedure, shortened: as §1
[10] = Drug level in Sprague-Dawley rat liver at 3 mg/kg, po after 6 hrs; assay type: ADME, organism-based; parameters: dose 3 mg/kg, route oral; conditions: read-out: Drug uptake; procedure, shortened: as §1
[11] = Intrinsic clearance in human liver microsomes assessed per mg of protein; assay type: ADME, Microsome
[12] = Clearance in Sprague-Dawley rat at 3 mg/kg, iv; assay type: ADME, organism-based; parameters: dose 3 mg/kg, route intravenous; conditions: in vivo; procedure, shortened: as §1
[13] = Volume of distribution in Sprague-Dawley rat at 3 mg/kg, iv; assay type: ADME, organism-based; parameters: dose 3 mg/kg, route intravenous; conditions: in vivo
Procedure, shortened: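 Sprague-Dawley rats (n = 3) received a single 3 mg/kg iv dose, given as the TFA salt, in DMSO/PEG400/water 20%/60%/20%. Plasma clearance, half-life and volume of distribution were derived.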

[14] = Intrinsic clearance in rat liver microsomes assessed per mg of protein; assay type: ADME, Microsome
[15] = Half life in Sprague-Dawley rat at 3 mg/kg, iv; assay type: ADME, organism-based; parameters: dose 3 mg/kg, route intravenous; conditions: in vivo; procedure, shortened: as §1
[16] = Oral bioavailability in Sprague-Dawley rat at 3 mg/kg; assay type: ADME, organism-based; conditions: in vivo; procedure, shortened: as §2

| Compound | IC50 (Hepatitis C virus [1]) | EC50 (Hepatitis C virus [2]) | EC50 (Hepatitis C virus [3]) | Ratio EC50 (Hepatitis C virus [5]) | other results |
| --- | --- | --- | --- | --- | --- |
| O=C(O)c1ccc2c(C3CCCCC3)c3n(c2c1)CCCOc1ccccc1-3 | 42 nM | 2740 nM | – | – | – |
| CN(C)CCN(C)[C@@H]1COc2ccccc2-c2c(C3CCCCC3)c3ccc(C(=O)O)cc3n2C1 | 35 nM | 338 nM | 1680 nM | 3 | – |
| CN(C)CCO[C@H]1COc2ccccc2-c2c(C3CCCCC3)c3ccc(C(=O)O)cc3n2C1 | 72 nM | 432 nM | 1410 nM | – | – |
| O=C(O)c1ccc2c(C3CCCCC3)c3n(c2c1)CCCc1ccccc1-3 | 35 nM | 10400 nM | – | – | – |
| CCN(CC)C1CCN(C(=O)Cn2c(-c3ccc(Cl)cc3)c(C3CCCCC3)c3ccc(C(=O)O)cc32)CC1 | 48 nM | – | – | – | Kp at 6 h [6]: 16 |
| CNC1COc2ccccc2-c2c(C3CCCCC3)c3ccc(C(=O)O)cc3n2C1 (racemic) | 51 nM | 1030 nM | 4980 nM | – | – |
| CN(C)C1COc2ccccc2-c2c(C3CCCCC3)c3ccc(C(=O)O)cc3n2C1 (racemic) | 32 nM | 570 nM | 2110 nM | 4 | – |
| CN(C)CCNC1COc2ccccc2-c2c(C3CCCCC3)c3ccc(C(=O)O)cc3n2C1 (racemic) | 32 nM | 173 nM | 856 nM | 4 | bioavailability [16]: 20%; microsomal CLint [7]: 7 µL/min/mg; AUC [8]: 0.9 µM·h; Cmax [9]: 300 nM; concentration at 6 h [10]: 1300 nM; microsomal CLint [11]: 5 µL/min/mg; clearance [12]: 21 mL/min/kg; Vd [13]: 3.2 L/kg; microsomal CLint [14]: 7 µL/min/mg; Kp at 6 h [6]: 21; half-life [15]: 3 h |
| COCCNC1COc2ccccc2-c2c(C3CCCCC3)c3ccc(C(=O)O)cc3n2C1 (racemic) | 63 nM | 2480 nM | – | – | – |
| CN(C)C(=O)CNC1COc2ccccc2-c2c(C3CCCCC3)c3ccc(C(=O)O)cc3n2C1 (racemic) | 51 nM | 766 nM | > 5000 nM | – | – |
| CN(C)CC(=O)NC1COc2ccccc2-c2c(C3CCCCC3)c3ccc(C(=O)O)cc3n2C1 (racemic) | 47 nM | 170 nM | 1430 nM | – | – |
| CC(C)N(CCN(C)C)C1COc2ccccc2-c2c(C3CCCCC3)c3ccc(C(=O)O)cc3n2C1 (racemic) | 34 nM | 138 nM | 1200 nM | 7 | – |

Stronger by IC50 (Hepatitis C virus [1]), values ahead:

| IC50 (Hepatitis C virus [1]) | EC50 (Hepatitis C virus [2]) | Compound | EC50 (Hepatitis C virus [3]) | Ratio EC50 (Hepatitis C virus [5]) | other results |
| --- | --- | --- | --- | --- | --- |
| 19 nM | 150 nM | CC(C)N1CC[C@H](N2CCn3c(c(C4CCCCC4)c4sc(C(=O)O)cc43)-c3ccccc3C2)C1 | – | – | – |
| 31 nM | 73 nM | CN(C)CC(=O)N(C)C1COc2ccccc2-c2c(C3CCCCC3)c3ccc(C(=O)O)cc3n2C1 (stereo not drawn) | 743 nM | 10 | fraction unbound [4]: 0.005 |
| 19 nM | 78 nM | CN(C)CCO[C@@H]1COc2ccccc2-c2c(C3CCCCC3)c3ccc(C(=O)O)cc3n2C1 | 493 nM | 6 | – |
| 30 nM | 338 nM | CC(C)N1CC2(COc3ccccc3-c3c(C4CCCCC4)c4ccc(C(=O)O)cc4n3C2)C1 | 590 nM | – | – |
| 4 nM | 80 nM | CN(C)CCN1CC2(COc3ccccc3-c3c(C4CCCCC4)c4ccc(C(=O)O)cc4n3C2)C1 | 454 nM | – | – |
| 27 nM | – | CN(C)CCN1CCn2c(c(C3CCCCC3)c3ccc(C(=O)O)cc32)-c2ccccc2C1 | – | – | microsomal CLint [7]: 26 µL/min/mg; AUC [8]: 0.7 µM·h; Cmax [9]: 200 nM; concentration at 6 h [10]: 640 nM; microsomal CLint [11]: 5 µL/min/mg; clearance [12]: 61 mL/min/kg; Vd [13]: 5.1 L/kg; microsomal CLint [14]: 100 µL/min/mg; half-life [15]: 1.6 h |
| 4 nM | 29 nM | COc1ccc2c(c1)[C@H]1[C@@H](CCN1CCN(C)C)Cn1c-2c(C2CCCCC2)c2ccc(C(=O)O)cc21 | – | – | – |
| 8 nM | 66 nM | CN1CCN(CCN(C)C2COc3ccccc3-c3c(C4CCCCC4)c4ccc(C(=O)O)cc4n3C2)CC1 (racemic) | 581 nM | 9 | fraction unbound [4]: 0.011 |
| 12 nM | 591 nM | NCCNC1COc2ccccc2-c2c(C3CCCCC3)c3ccc(C(=O)O)cc3n2C1 (racemic) | 1700 nM | 4 | – |
| 17 nM | 258 nM | CN(C)CCCNC1COc2ccccc2-c2c(C3CCCCC3)c3ccc(C(=O)O)cc3n2C1 (racemic) | 1370 nM | 4 | – |
| 21 nM | 224 nM | CN1CCC(NC2COc3ccccc3-c3c(C4CCCCC4)c4ccc(C(=O)O)cc4n3C2)CC1 (racemic) | 1130 nM | 4 | – |
| 15 nM | 73 nM | CN(C)CCN(C)C1COc2ccccc2-c2c(C3CCCCC3)c3ccc(C(=O)O)cc3n2C1 (racemic) | 313 nM | – | fraction unbound [4]: 0.027 |
| 10 nM | 120 nM | CN1CCN(C2COc3ccccc3-c3c(C4CCCCC4)c4ccc(C(=O)O)cc4n3C2)CC1 (racemic) | 361 nM | – | – |
| 9 nM | 83 nM | CNCCN(C)C1COc2ccccc2-c2c(C3CCCCC3)c3ccc(C(=O)O)cc3n2C1 (racemic) | 550 nM | – | – |
| 11 nM | 99 nM | CN(CCN1CCCC1)C1COc2ccccc2-c2c(C3CCCCC3)c3ccc(C(=O)O)cc3n2C1 (racemic) | 335 nM | – | – |
| 10 nM | 90 nM | CN(CCN1CCOCC1)C1COc2ccccc2-c2c(C3CCCCC3)c3ccc(C(=O)O)cc3n2C1 (racemic) | 312 nM | – | – |
| 11 nM | 153 nM | CCN(CCN(C)C)C1COc2ccccc2-c2c(C3CCCCC3)c3ccc(C(=O)O)cc3n2C1 (racemic) | 1030 nM | 7 | – |
